Results taken from ChEMBL document CHEMBL1133118 (J Med Chem, 2000).
One block for each molecule: values may come before it.

Tests used:
Adenosine receptor A2b [1] = biological target: T1, Adenosine receptor A2b (Homo sapiens, UniProt P29275); test: Displacement of [3H]DPCPX from Adenosine A2b receptor expressed in CHO cells; type: cell-based
T1 sequence (P29275 whole entry): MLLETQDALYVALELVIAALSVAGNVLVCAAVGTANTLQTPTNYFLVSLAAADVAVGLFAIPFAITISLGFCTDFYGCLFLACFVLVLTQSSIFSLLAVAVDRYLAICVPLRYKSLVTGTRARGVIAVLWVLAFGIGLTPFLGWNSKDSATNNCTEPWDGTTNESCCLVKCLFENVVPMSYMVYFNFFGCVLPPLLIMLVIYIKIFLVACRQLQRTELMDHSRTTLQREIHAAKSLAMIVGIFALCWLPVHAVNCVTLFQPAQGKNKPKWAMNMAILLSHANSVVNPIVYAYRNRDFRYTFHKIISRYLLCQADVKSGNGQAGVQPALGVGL

Adenosine receptor A2a [2] = biological target: T2, Adenosine receptor A2a (Homo sapiens, UniProt P29274); test: Displacement of [3H]-SCH- 58261 from human adenosine A2A receptor expressed in CHO cells; type: cell-based
T2 sequence (P29274 whole entry): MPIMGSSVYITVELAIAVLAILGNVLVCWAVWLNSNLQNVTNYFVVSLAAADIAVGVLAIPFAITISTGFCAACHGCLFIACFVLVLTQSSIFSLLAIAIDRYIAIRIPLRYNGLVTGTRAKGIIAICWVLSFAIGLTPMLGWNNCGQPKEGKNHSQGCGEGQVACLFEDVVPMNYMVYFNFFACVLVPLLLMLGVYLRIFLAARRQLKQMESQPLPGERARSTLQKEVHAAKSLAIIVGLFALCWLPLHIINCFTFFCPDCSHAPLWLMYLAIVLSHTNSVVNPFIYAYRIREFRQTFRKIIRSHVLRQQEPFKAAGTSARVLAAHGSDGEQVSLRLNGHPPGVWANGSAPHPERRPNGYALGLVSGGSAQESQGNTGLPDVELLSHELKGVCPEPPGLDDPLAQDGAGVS

Adenosine receptor A1 [3] = biological target: T3, Adenosine receptor A1 (Homo sapiens, UniProt P30542); test: Displacement of [3H]DPCPX from human adenosine A1 receptor expressed in CHO cells; range 2894-3460; type: cell-based
T3 sequence (P30542 whole entry): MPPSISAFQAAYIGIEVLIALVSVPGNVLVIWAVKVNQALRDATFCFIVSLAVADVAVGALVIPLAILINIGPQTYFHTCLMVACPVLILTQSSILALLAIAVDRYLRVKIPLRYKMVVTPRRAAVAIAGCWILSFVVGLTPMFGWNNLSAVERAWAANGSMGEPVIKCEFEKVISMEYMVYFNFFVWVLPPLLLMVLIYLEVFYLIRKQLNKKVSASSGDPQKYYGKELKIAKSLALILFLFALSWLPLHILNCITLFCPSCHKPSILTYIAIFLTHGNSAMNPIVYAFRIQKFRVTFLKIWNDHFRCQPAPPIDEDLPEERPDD

Adenosine receptor A3 [4] = biological target: T4, Adenosine receptor A3 (Homo sapiens, UniProt P0DMS8); test: Displacement of [3H]MRE3008-F20 from human adenosine A3 receptor expressed in CHO cells; range 34-76; type: cell-based
T4 sequence (P0DMS8 whole entry): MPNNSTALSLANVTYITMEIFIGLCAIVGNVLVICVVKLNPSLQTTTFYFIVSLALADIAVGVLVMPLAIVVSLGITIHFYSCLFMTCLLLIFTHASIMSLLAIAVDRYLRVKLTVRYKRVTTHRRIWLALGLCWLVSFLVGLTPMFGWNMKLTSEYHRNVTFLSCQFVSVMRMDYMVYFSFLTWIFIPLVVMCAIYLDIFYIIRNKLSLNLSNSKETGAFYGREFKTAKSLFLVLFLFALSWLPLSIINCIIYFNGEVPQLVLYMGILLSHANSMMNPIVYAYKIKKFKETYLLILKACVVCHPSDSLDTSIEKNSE

[5] = biological target: Adenosine receptors; A1 & A3 (Homo sapiens) (UniProt P30542+P0DMS8); test: Ratio of binding affinity of human A1 receptor to that of human A3 receptor; type: protein assay
Outline: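 Ki ratio from displacement in CHO membranes, 6–8 concentrations, n=3-6, filtration counting. A1: 1 nM [3H]DPCPX, 50 μg protein, 120 min at 25 °C, nonspecific with 10 μM CHA. A3: 1 nM [3H]MRE3008-F20, 50 μg protein, Tris/10 mM MgCl2 pH 7.4, 120 min at 4 °C, nonspecific with 1 μM MRE3008-F20.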

[6] = biological target: Adenosine receptors; A2b & A3 (Homo sapiens) (UniProt P29275+P0DMS8); test: Ratio of binding affinity of human A2B receptor to that of human A3 receptor; type: protein assay
Outline: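 Ki ratio, n=3-6, 6–8 concentrations. A2B in HEK-293 membranes (20 μg): 40 nM [3H]DPCPX, 50 mM Tris HCl, 10 mM MgCl2, 1 mM EDTA, 0.1 mM benzamidine pH 7.4, 2 IU/mL adenosine deaminase, 60 min at 25 °C, nonspecific with 100 μM NECA. A3 in CHO membranes (50 μg): 1 nM [3H]MRE3008-F20, 120 min at 4 °C.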

[7] = biological target: T5, Adenosine receptor A3 (Homo sapiens) (UniProt P0DMS8); test: Percentage of blockade by 1 uM of the inhibition by 100 nM IB-MECA-inhibited cAMP accumulation in CHO cells expressing human adenosine A3 receptor.; type: functional, cell-based
T5 sequence (whole entry): T4 sequence (P0DMS8 whole entry)
Outline: (§1)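 CHO cells stably expressing human A3 receptor; membranes in 50 mM Tris HCl, 10 mM MgCl2, 1 mM EDTA pH 7.4 with 5 μM GTP, 0.5 mM […] and 2.0 IU/mL adenosine deaminase. Preincubated 10 min at 37 °C, then IB-MECA (100 nM) and/or antagonist with 1 mM ATP and 10 μM forskolin for 10 min. Boiled 2 min. cAMP read by [3H]cAMP competition with adrenal binding protein.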

Adenosine receptor A3 [8] = biological target: T4, Adenosine receptor A3; test: Displacement of [3H]MRE3008-F20 from human adenosine A3 receptor expressed in CHO cells; range 1061-1245; type: cell-based
Adenosine receptor A2a [9] = biological target: T2, Adenosine receptor A2a; test: Displacement of [3H]-SCH- 58261 from human adenosine A2A receptor expressed in CHO cells; range 36-55; type: cell-based
Outline: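 Membranes from CHO cells stably expressing human A2A receptor, grown in DMEM/F12 without nucleosides, resuspended in 50 mM Tris HCl, 10 mM MgCl2, pH 7.4; 50 μg protein/assay. Competition with [3H]SCH 58261 at 6–8 or more compound concentrations, 60 min at 25 °C; nonspecific binding with 50 μM NECA. Filtration on GF/B filters, scintillation counting; n=3-6.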

Adenosine receptor A2b [10] = biological target: T1, Adenosine receptor A2b; test: Displacement of [3H]DPCPX from Adenosine A2b receptor expressed in CHO cells; range 343-468; type: cell-based; details: in the assay text read “HEK-293 cells” for “CHO cells”
Outline: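 Human recombinant A2B receptor was expressed in HEK-293 cell membranes (20 μg protein). Incubated with 40 nM [3H]DPCPX in 50 mM Tris HCl, 10 mM MgCl2, 1 mM EDTA, 0.1 mM benzamidine, pH 7.4, with 2 IU/mL adenosine deaminase, at least 6–8 test concentrations, 60 min, 25 °C. Nonspecific binding was taken with 100 μM NECA; n=3-6.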

Adenosine receptor A1 [11] = biological target: T3, Adenosine receptor A1; test: Displacement of [3H]DPCPX from human adenosine A1 receptor expressed in CHO cells; range 134-229; type: cell-based
Adenosine receptor A2b [12] = biological target: T1, Adenosine receptor A2b; test: Displacement of [3H]DPCPX from Adenosine A2b receptor expressed in […]; range 1770-2327; type: cell-based
[13] = biological target: T5, Adenosine receptor A3 (Homo sapiens); test: Percent reversal of 100 nM IB-MECA-inhibited cAMP accumulation in CHO cells expressing human adenosine A3 receptor at 1 uM; range 73-110; type: functional, cell-based; outline: as §1
Adenosine receptor A3 [14] = biological target: T4, Adenosine receptor A3; test: Displacement of [3H]MRE3008-F20 from human adenosine A3 receptor expressed in CHO cells; range 0.32-0.74; type: cell-based
Adenosine receptor A2a [15] = biological target: T2, Adenosine receptor A2a; test: Displacement of [3H]-SCH- 58261 from human adenosine A2A receptor expressed in CHO cells; range 150-207; type: cell-based
Adenosine receptor A1 [16] = biological target: T3, Adenosine receptor A1; test: Displacement of [3H]-DPCPX from human adenosine A1 receptor expressed in CHO cells; […]; type: cell-based
Adenosine receptor A3 [17] = biological target: T4, Adenosine receptor A3; test: Inhibition of cAMP accumulation in CHO cells expressing human adenosine A3 receptor; range 3.5-7.6; type: functional, cell-based
Adenosine receptor A2b [18] = biological target: T1, Adenosine receptor A2b; test: Displacement of [3H]DPCPX from Adenosine A2b receptor expressed in […]; range 183-278; type: cell-based
Adenosine receptor A3 [19] = biological target: T4, Adenosine receptor A3; test: Displacement of [3H]MRE3008-F20 from human adenosine A3 receptor expressed in CHO cells; range 51-70; type: cell-based
Adenosine receptor A2a [20] = biological target: T2, Adenosine receptor A2a; test: Displacement of [3H]-SCH- 58261 from human adenosine A2A receptor expressed in CHO cells; range 17-24; type: cell-based
Outline: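 CHO membranes expressing human A2A receptor (50 μg protein) in 50 mM Tris HCl, 10 mM MgCl2, pH 7.4, competed against [3H]SCH 58261. At least 6–8 test concentrations were used, with 60 min incubation at 25 °C. Nonspecific binding defined by 50 μM NECA; n=3-6.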

Adenosine receptor A1 [21] = biological target: T3, Adenosine receptor A1; test: Displacement of [3H]DPCPX from human adenosine A1 receptor expressed in CHO cells; range 123-160; type: cell-based
Adenosine receptor A3 [22] = biological target: T4, Adenosine receptor A3; test: biochemical
Adenosine receptor A2b [23] = biological target: T1, Adenosine receptor A2b; test: Displacement of [3H]DPCPX from Adenosine A2b receptor expressed in HEK-293 cells; range 44-58

Ki (Adenosine receptor A2b [12]): 2030 nM
inhibition [13]: 90%
Ki (Adenosine receptor A3 [14]): 0.48 nM
Ki (Adenosine receptor A2a [15]): 176 nM
Ki (Adenosine receptor A1 [16]): 1530 nM
IC50 (Adenosine receptor A3 [17]): 5.1 nM
Ratio [5]: 3190
Ratio [6]: 4230
Structure (SMILES): C=CCn1cc2c(nc(NC(=O)Nc3ccc(OC)cc3)n3nc(-c4ccco4)nc23)n1

Ki (Adenosine receptor A2b [18]): 226 nM
Ki (Adenosine receptor A3 [19]): 60 nM
Ratio [5]: 25
Ratio [6]: 3.7
inhibition [7]: 39%
Structure (SMILES): O=C(Nc1cccc(Cl)c1)Nc1nc2nn(CCCc3ccccc3)cc2c2nc(-c3ccco3)nn12

The next lines start with the molecule.

Structure (SMILES): O=C(Nc1cccc(Cl)c1)Nc1nc2nn(CCc3cccc4ccccc34)cc2c2nc(-c3ccco3)nn12
Ki (Adenosine receptor A2b [1]): > 10000 nM
Ki (Adenosine receptor A2a [2]): > 10000 nM
Ki (Adenosine receptor A1 [3]): 3160 nM
Ki (Adenosine receptor A3 [4]): 51 nM
Ratio [5]: 62
Ratio [6]: > 196
inhibition [7]: 40%

Structure (SMILES): CC(C)(C)n1cc2c(nc(N)n3nc(-c4ccco4)nc23)n1
Ki (Adenosine receptor A3 [8]): 1150 nM
Ki (Adenosine receptor A2a [9]): 45 nM
Ki (Adenosine receptor A2b [10]): 400 nM
Ki (Adenosine receptor A1 [11]): 175 nM
Ratio [5]: 0.15
Ratio [6]: 0.35
inhibition [7]: 9%

Structure (SMILES): Nc1nc2n[nH]cc2c2nc(-c3ccco3)nn12
Ki (Adenosine receptor A2a [20]): 20 nM
Ki (Adenosine receptor A1 [21]): 140 nM
Ratio [5]: 0.4
Ratio [6]: 0.15
inhibition [7]: 24%
Ki (Adenosine receptor A3 [22]): 348 nM
Ki (Adenosine receptor A2b [23]): 51 nM
